Source: PubChem (Broad Institute)
Rtt109 Vps75 – C. albicans Rtt109 histone acetyltransferase inhibition; Q5AAJ8; AID 540336; purified Rtt109/Vps75, ThioGlo CoA-SH fluorescence, 4 h; inhibition, % at 34.9 µM; 0.16% of 330,000 active;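 active = inhibition of at least 50% in every replicate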
Target sequence (Q5AAJ8 whole entry, looked up): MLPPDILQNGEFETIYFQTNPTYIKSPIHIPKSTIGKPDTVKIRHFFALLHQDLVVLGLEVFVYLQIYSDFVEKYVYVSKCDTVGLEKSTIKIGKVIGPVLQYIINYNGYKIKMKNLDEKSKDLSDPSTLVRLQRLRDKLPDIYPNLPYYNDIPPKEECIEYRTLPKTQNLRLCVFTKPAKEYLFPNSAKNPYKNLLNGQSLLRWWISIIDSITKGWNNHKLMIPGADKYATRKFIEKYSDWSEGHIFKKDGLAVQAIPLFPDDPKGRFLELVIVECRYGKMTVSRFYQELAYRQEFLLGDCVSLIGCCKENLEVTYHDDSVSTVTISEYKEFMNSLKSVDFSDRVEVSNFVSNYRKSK
PfHsp90 set2 – growth inhibition of yeast expressing Plasmodium Hsp90 | S. cerevisiae expressing PfHsp90, BacTiter-Glo ATP, 48 h; yeast lacking PDR1 and PDR3 efflux regulators | inhibition, % at 9.4 µM | 0.32% of 310,000 active;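 active = every replicate shows inhibition above about 80%, whatever the replicate mean, limit read from the data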;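 note: 0% = DMSO neutral controls and 100% = 20 µM radicicol positive controls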
CSC inhib – blocks cancer stem cells | inhibition, % at 7.5 µM | 1.1% of 300,000 active | cancer stem cell-like cells viability, luminescence | AID 2717; in the data active = inhibition above about 75%; tested in HMLE shEcad cells
PglD inh – blocks C. jejuni PglD acetyltransferase activity | purified PglD enzyme, DTNB colorimetric CoA detection | inhibition, % at 12.5 µM | 0.098% of 360,000 active; in the data active = inhibition above about 16%, passing the limit was not always enough
SKKanGAS inh – blocks kanamycin growth of S. pyogenes SKKanGAS strain | 1.3% of 300,000 active | inhibition, % at 7.5 µM | BacTiter-Glo, 6 h | AID 1662;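 active = mean replicate score, as percent of positive control median, at least 50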;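 note: strain carries kanamycin resistance gene driven by streptokinase promoter and grows in 40 µg/ml kanamycin; loss of luminescence reflects streptokinase promoter inhibition or plain growth inhibition; 0% = median of DMSO wells and 100% = positive control at its reference dose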
FN deposition inh – fibronectin deposition inhibition; 0.086% of 350,000 active; inhibition, % at 12.6 µM; AH1F fibroblasts, Alexa488-fibronectin deposition fluorescence, overnight; AID 743247;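 active = mean inhibition across replicates of 30% or more, regardless of how many single replicates reach that level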;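 note: positive control wells lacked labelled fibronectin entirely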
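Material: AH1F fibroblasts assembling fluorescent fibronectin matrix; amount: 10000 AH1F cells/well; medium: DMEM, 2% serum; reagent: Alexa488-fibronectin, 24 nM final in well; dosing: single compound dose, delivered by pin transfer; incubation: 1 h adhesion, overnight exposure; detection: fluorescence after three HBSS washes, excitation 485 nm, emission 525 nm; measure: fibronectin deposition inhibition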
Numbers without * were called inactive; i = inactive; u = inconclusive; x = not tested or not shown. Hits are enriched below; roughly 1.7% of the tested compounds scored in any of these assays.

SMILES | Rtt109 Vps75 | PfHsp90 set2 | CSC inhib | PglD inh | SKKanGAS inh | FN deposition inh
O=C(C[C@H]1CC[C@H]2NC[C@H](O)COC[C@@H]2O1)NCc1ccc(Oc2ccccc2)cc1 | x | x | x | 7 | x | -14
O=C(O)c1ccc(N/N=C/c2ccc(-c3cccc(Cl)c3)o2)cc1 | 19 | 104* | 10 | 2 | 70* | 0
Cc1cc(C)c(C(=O)/C=C/c2ccc(C(C)C)cc2)c(=O)[nH]1 | -1 | 15 | 84* | 7 | 3 | x
CC(C)C(=O)NC(c1ccccc1)c1cc([N+](=O)[O-])c2cccnc2c1O (stereo not drawn) | -5 | -24 | 147* | x | 84* | 5
CCOC(=O)N1CCN(S(=O)(=O)c2ccc(C(=O)NNc3nc4c(C)cc(C)cc4s3)cc2)CC1 | x | x | 126* | -2 | 22 | 6
COC(=O)c1cccc(NS(=O)(=O)c2cccs2)c1C | -2 | -24 | -17 | 2 | -4 | 0
CN(C)c1ccc(C=c2c3ccccc3n3c2cc(-c2ccccc2)[n+]3C)cc1 | 2 | 105* | x | x | x | -12
CO[C@H]1CN(C)C(=O)c2ccc(NC(=O)NC(C)C)cc2OC[C@H](C)N(S(C)(=O)=O)C[C@@H]1C | x | x | x | x | x | -4
COc1ccc(NC(=O)N(C)C[C@H]2Oc3ccc(NC(=O)Nc4ccc(C(F)(F)F)cc4)cc3C(=O)N([C@@H](C)CO)C[C@H]2C)cc1 | x | x | x | 4 | x | x
COc1ccccc1-c1sc2cc3c(cc2c1C#CC1(O)CCCCC1)OCO3 | -17 | 6 | 68 | -1 | x | -19
C[C@H]1CN([C@@H](C)CO)C(=O)Cc2cc(NC(=O)Nc3ccccc3)ccc2O[C@@H]1CN(C)C(=O)Nc1ccc2c(c1)OCO2 | x | x | x | -2 | x | x
O=C(C[C@H]1CC[C@@H]2[C@H](COC[C@@H](O)CN2Cc2ccc(F)cc2)O1)NCc1ccccc1Cl | x | x | x | 0 | x | 1
CCCCCCc1nc2ccccc2c(=O)n1NC(=O)c1c(O)c2c(n(CC(C)C)c1=O)CCCC2 | 3 | -24 | 9 | -9 | 57* | 17
C[C@H]1CCCCO[C@@H](CN(C)S(=O)(=O)c2ccc(Cl)cc2)[C@@H](C)CN([C@@H](C)CO)C(=O)c2cc(NS(C)(=O)=O)ccc2O1 | x | x | x | -2 | x | x
O=C(N/N=C/c1cccc([N+](=O)[O-])c1)c1cc(-c2ccc3c4c(cccc24)CC3)n[nH]1 | 20 | -19 | 24 | 1 | 11 | 11
CCCCCCCCCCOC(=O)C[N+](C)(C)C/C=C(/C)Cl | 25 | -27 | 59 | -5 | 24 | -17
CCC(C)Nc1nc(-c2ccccn2)nc2ccccc12 (stereo not drawn) | 3 | -2 | 29 | -15 | 89* | -3
O=C(NCC1CC1)[C@H]1[C@H](CO)[C@H]2Cn3c(ccc(-c4cccc(F)c4)c3=O)[C@H]2N1CC1CC1 | x | x | x | -4 | x | x
COc1ccc(NC(=O)N(C)C[C@@H]2Oc3ccc(NC(=O)NC(C)C)cc3CC(=O)N([C@H](C)CO)C[C@H]2C)cc1 | x | x | x | 2 | x | -18
CNC[C@@H]1Oc2ccc(NS(C)(=O)=O)cc2C(=O)N([C@H](C)CO)C[C@@H]1C | x | x | x | 2 | x | x
Cc1ccc(OCC(=O)Nc2ccc(O)c(-c3nc4ccccc4o3)c2)cc1 | 3 | -34 | -8 | 4 | 18 | x
CC(C)NC(=O)N(C)C[C@@H]1Oc2ccc(N(C)C)cc2C(=O)N(C)C[C@@H]1C | x | x | x | x | x | 5
COc1cc(OC)cc(C(=O)Nc2nc(CC(=O)NCc3ccc(F)cc3)cs2)c1 | -7 | 8 | 46 | -2 | 12 | 13
COc1ccc(NC(=S)NC(NC(=O)c2ccc(Cl)cc2Cl)C(Cl)(Cl)Cl)c([N+](=O)[O-])c1 (stereo not drawn) | 38 | -12 | x | -5 | 50* | x
Cc1cc(NC(=O)c2ccccc2F)n(-c2nc3ccccc3[nH]2)n1 | -17 | -11 | 19 | 3 | u | x
COC1=CC(=O)c2c(ccc3ncnc(N)c23)C1=O | 1 | -32 | x | x | x | 31*
CC(C)c1ccc(-c2cc(C(=O)N3N=C(C(F)F)CC3(O)C(F)F)c3ccccc3n2)cc1 (stereo not drawn) | -11 | 111* | 112* | 2 | 90* | x
